# Measured values pooled from the literature.
# Each line is one published result; the experiments were not run side by side.
# Target: Serine/threonine-protein kinase TBK1 (TBK1, Homo sapiens, UniProt Q9UHD2)
# Sequence (Q9UHD2 1-729, as in one of the studies): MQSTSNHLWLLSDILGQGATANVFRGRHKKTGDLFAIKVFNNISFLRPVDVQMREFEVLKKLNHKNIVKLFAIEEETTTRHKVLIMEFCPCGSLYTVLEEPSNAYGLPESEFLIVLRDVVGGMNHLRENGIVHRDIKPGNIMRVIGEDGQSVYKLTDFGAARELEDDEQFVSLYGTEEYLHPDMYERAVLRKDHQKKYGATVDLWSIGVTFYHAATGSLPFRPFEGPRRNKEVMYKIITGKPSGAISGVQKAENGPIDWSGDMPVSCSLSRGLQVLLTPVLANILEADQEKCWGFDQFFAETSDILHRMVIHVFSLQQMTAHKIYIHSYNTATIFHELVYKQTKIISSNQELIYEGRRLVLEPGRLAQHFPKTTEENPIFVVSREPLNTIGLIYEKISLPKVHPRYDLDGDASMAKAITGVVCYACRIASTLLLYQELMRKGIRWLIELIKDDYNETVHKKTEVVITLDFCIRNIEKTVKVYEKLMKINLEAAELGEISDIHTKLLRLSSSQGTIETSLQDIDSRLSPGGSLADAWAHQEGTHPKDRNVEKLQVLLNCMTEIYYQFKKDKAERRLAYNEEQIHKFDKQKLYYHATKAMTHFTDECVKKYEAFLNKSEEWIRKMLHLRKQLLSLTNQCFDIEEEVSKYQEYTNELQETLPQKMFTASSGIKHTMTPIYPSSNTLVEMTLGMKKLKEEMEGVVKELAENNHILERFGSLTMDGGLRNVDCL
SMILES,test,setting,remaining binding
O=C(O)[C@@H]1[C@@H](Cn2nnc3ccccc3c2=O)CC[C@H]1C(=O)c1ccc(OCCC2CCOCC2)cc1,"cell-free assay, competition with immobilised ligand",1 µM,100%
CN(CCCC(F)(F)F)c1nccc(-c2cnn3ncccc23)n1,binding,1 µM,91%
O=C(NCCCN1CCOCC1)c1ccc(Nc2nccc(-c3cc4ccccc4s3)n2)cc1,"binding, competition with immobilised ligand",1 µM,70%
C[C@@H]1CCN(c2nccc(-c3cnn4ncccc34)n2)C1,binding,1 µM,63%
O=C(NCC1CCOCC1)c1n[nH]cc1NC(=O)c1c(F)cccc1F,"binding, competition with immobilised ligand",1 µM,96%
CC(=O)N1CCC(c2ccc(C(=O)NC(=N)N)cc2C(F)(F)F)CC1,"cell-free assay, competition with immobilised ligand",1 µM,100%
O=C(c1ccc(Nc2ncc(Cl)c(-c3ccc(Cl)s3)n2)cc1)N1CCC(N2CCCC2)CC1,"binding, competition with immobilised ligand",1 µM,0%
CS(=O)(=O)NCC[C@H](NC(=O)c1cncc2c1cnn2-c1ccc(F)cc1)c1ccnc(S(C)(=O)=O)c1,"cell-free assay, competition with immobilised ligand",1 µM,94%
COc1cnc(Nc2cccc(S(N)(=O)=O)c2)nc1N1CCN(c2ccccc2)CC1,"binding, competition with immobilised ligand",1 µM,61%
COc1ncc2cc3ccccc3nc2c1C#N,"cell-free assay, competition with immobilised ligand",5 µM,98%
CCN1CCN(Cc2ccc(C(=O)Nc3ccc(C)c(Oc4ccc5c(c4)CC(=O)N5)c3)cc2C(F)(F)F)CC1,"binding, competition with immobilised ligand",1 µM,50%
CN(c1nccc(-c2cnn3ncccc23)n1)C1CC1,binding,1 µM,100%
Cc1cnc(Nc2ccc(C(=O)N3CCC(N4CCCC4)CC3)cc2)nc1-c1cc2ccccc2s1,"binding, competition with immobilised ligand",1 µM,4.5%
CNCc1ccccc1-c1csc([C@@H](C)Nc2nc(C)nc3cc(OC)c(OC)cc23)c1,"cell-free assay, competition with immobilised ligand",1 µM,100%
CNC(=O)[C@@H]1CC[C@@H](n2c(-c3ccc4cnccc4c3)nc3ccc(C(=O)NCc4cccc(C(N)=O)c4)cc32)C1,"binding, competition with immobilised ligand",1 µM,95%
N[C@H]1CCN(c2nccc(-c3cnn4ncccc34)n2)C1,binding,1 µM,100%
O=c1nc(-c2ccccn2)sc2ccccc12,"binding, competition with immobilised ligand",1 µM,91%
CN(C)c1ncc(F)c(-c2cnn3ncccc23)n1,binding,1 µM,86%
CC(C)(O)c1cncc(-c2nc3ccc(F)cc3n2C2CC2)c1,"cell-free assay, competition with immobilised ligand",1 µM,72%
COc1ccnn2ncc(-c3ccnc(N(C)C)n3)c12,binding,1 µM,68%
C[C@@H](c1ccc(-n2cnc3c(N)ncnc32)cc1)N1CCc2nn(C)c(Cc3ccccc3)c2C1=O,"binding, competition with immobilised ligand",0.1 µM,98%
